Test results published in ChEMBL document CHEMBL4020827, “Targeting Multiple Effector Pathways in Pancreatic Ductal Adenocarcinoma with a G-Quadruplex-Binding Small Molecule” (J Med Chem, 2018).
Calls of active or inactive are those of the source. No cut-off for these calls is given here.

What was measured:
MIA PaCa-2 [1] = experiment: Effect on MAPK11 gene expression in human MIAPaCa2 cells at 400 nM after 24 hrs by RNA sequence analysis relative to control; format: functional
MIA PaCa-2 [2] = experiment: Effect on CBFA2T3 gene expression in human MIAPaCa2 cells at 400 nM after 6 hrs by RNA sequence analysis relative to control; format: functional
Method in brief: (§1)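 PANC-1 (0.35 x 10^6) or MIA PaCa-2 (1.5 x 10^6) cells seeded overnight in 60 mm plates, then exposed to 400 nM compound for 6 or 24 h; untreated cells as controls. Cells were mycoplasma-free and STR-certified. Differential expression by RNA-seq, called at FDR < 0.1.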

PANC-1 [3] = experiment: Effect on mLST8 gene expression in human PANC1 cells at 400 nM after 24 hrs by RNA sequence analysis relative to control; format: functional
Method in brief: (§2)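 RNA-seq: cells seeded overnight in 60 mm plates (PANC-1 0.35 x 10^6, MIA PaCa-2 1.5 x 10^6 cells/well), then exposed to 400 nM compound for 6 or 24 h against untreated controls. Cell lines mycoplasma-free by RNA-capture ELISA and STR-profiled. Differentially expressed genes called at FDR < 0.1.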

MIA PaCa-2 [4] = experiment: Antitumor activity against human MIAPaCa2 cells xenografted in CD-1 nude mouse assessed as change in tumor volume at 10 mg/kg, iv administered twice weekly for 4 weeks measured on day 62 relative to control; format: functional
Method in brief: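 Female CD-1 nude mice (2-3 months, 20−25 g) given 5 x 10^6 MIA PaCa-2 cells subcutaneously in right flank with Matrigel; dosing began once tumors were established (approx. 13 days, mean 0.05 cm3). Eight mice/group, IV in saline twice weekly for 28 days (8 doses) against a saline group. Tumors measured by calliper (length × width × height × π/6), with body weight. Student's t test.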

PANC-1 [5] = experiment: Effect on PIK3R3 gene expression in human PANC1 cells at 400 nM after 6 hrs by RNA sequence analysis relative to control; format: functional
PANC-1 [6] = experiment: Effect on PARD6A gene expression in human PANC1 cells at 400 nM after 6 hrs by RNA sequence analysis relative to control; format: functional
PANC-1 [7] = experiment: Effect on ARF6 gene expression in human PANC1 cells at 400 nM after 6 hrs by RNA sequence analysis relative to control; format: functional; method in brief: as §1
PANC-1 [8] = experiment: Effect on AKT1 gene expression in human PANC1 cells at 400 nM after 24 hrs by RNA sequence analysis relative to control; format: functional; method in brief: as §1
PANC-1 [9] = experiment: Effect on AKT1S1 gene expression in human PANC1 cells at 400 nM after 6 hrs by RNA sequence analysis relative to control; format: functional; method in brief: as §1
[10] = Solubility of the compound in saline; format: physicochemical
PANC-1 [11] = experiment: Effect on PAK1 gene expression in human PANC1 cells at 400 nM after 24 hrs by RNA sequence analysis relative to control; format: functional
PANC-1 [12] = experiment: Growth inhibition of human PANC1 cells after 96 hrs by SRB assay; format: functional, cell-based; settings: PANC-1, 96 h
PANC-1 [13] = experiment: Effect on PCK2 gene expression in human PANC1 cells at 400 nM after 24 hrs by RNA sequence analysis relative to control; format: functional
A549 = experiment: Growth inhibition of human A549 cells after 96 hrs by SRB assay; format: functional, cell-based; settings: A549, 96 h
Method in brief: (§3)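 Cell lines kept at 37 °C, 5% CO2 in medium with 10% FBS and 2 mM L-glutamine. Compound dissolved in water, filter-sterilised, 10 mM stock diluted into media. Growth read by 96 h sulforhodamine B assay, absorbance at 540 nm. IC50 taken from mean absorbance per concentration as % of untreated wells, >3 individual determinations with standard deviations.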

MIA PaCa-2 [14] = experiment: Effect on mLST8 gene expression in human MIAPaCa2 cells at 400 nM after 6 hrs by RNA sequence analysis relative to control; format: functional; method in brief: as §2
MIA PaCa-2 [15] = experiment: Effect on TEAD3 gene expression in human MIAPaCa2 cells at 400 nM after 6 hrs by RNA sequence analysis relative to control; format: functional; method in brief: as §2
MIA PaCa-2 [16] = experiment: Effect on PIK3R3 gene expression in human MIAPaCa2 cells at 400 nM after 6 hrs by RNA sequence analysis relative to control; format: functional
BXPC-3 = experiment: Growth inhibition of human BxPC3 cells after 96 hrs by SRB assay; format: functional, cell-based; settings: BXPC-3, 96 h; method in brief: as §3
[17] = Binding affinity to 5'-FAM/3'-TAMRA labeled human telomeric F21T G-quadruplex DNA by direct fluorescence method
Method in brief: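 Buffer was 50 mM KCl, 10 mM Tris-HCl, 1 mM EDTA, pH 7.3, 25 °C, quartz cuvette. Quenching of ligand emission at 570 nm tracked; KD from a quadratic quenching fit.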

MIA PaCa-2 [18] = experiment: Effect on PAK1 gene expression in human MIAPaCa2 cells at 400 nM after 24 hrs by RNA sequence analysis relative to control; format: functional
MIA PaCa-2 [19] = experiment: Effect on ARF6 gene expression in human MIAPaCa2 cells at 400 nM after 24 hrs by RNA sequence analysis relative to control; format: functional; method in brief: as §1
MIA PaCa-2 [20] = experiment: Effect on GLI1 gene expression in human MIAPaCa2 cells at 400 nM after 6 hrs by RNA sequence analysis relative to control; format: functional; method in brief: as §1
PANC-1 [21] = experiment: Effect on AKT1 gene expression in human PANC1 cells at 400 nM after 6 hrs by RNA sequence analysis relative to control; format: functional; method in brief: as §1
PANC-1 [22] = experiment: Effect on SMO gene expression in human PANC1 cells at 400 nM after 24 hrs by RNA sequence analysis relative to control; format: functional; method in brief: as §2
PANC-1 [23] = experiment: Effect on MAPK11 gene expression in human PANC1 cells at 400 nM after 6 hrs by RNA sequence analysis relative to control; format: functional
MIA PaCa-2 [24] = experiment: Effect on PIK3R3 gene expression in human MIAPaCa2 cells at 400 nM after 24 hrs by RNA sequence analysis relative to control; format: functional
MIA PaCa-2 [25] = experiment: Antitumor activity against human MIAPaCa2 cells xenografted in CD-1 nude mouse assessed as tumor growth inhibition administered twice weekly for 4 weeks; format: functional, cell-based
Method in brief: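 Female CD-1 nude mice (2-3 months, 20−25 g) given 5 x 10^6 MIA PaCa-2 cells s.c. in right flank in RPMI + Matrigel; dosing began once tumors were established (~13 days, mean 0.05 cm3). Groups of eight received IV doses in saline, twice weekly for 28 days (8 doses), against a saline group. Tumors measured by calliper (length × width × height × π/6) every 3−4 days, to day 62; Student's t test.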

MIA PaCa-2 [26] = experiment: Effect on GLI4 gene expression in human MIAPaCa2 cells at 400 nM after 24 hrs by RNA sequence analysis relative to control; format: functional; method in brief: as §1
MCF7 = experiment: Growth inhibition of human MCF7 cells after 96 hrs by SRB assay; format: functional, cell-based; settings: MCF7, 96 h
MIA PaCa-2 [27] = experiment: Effect on AKT1S1 gene expression in human MIAPaCa2 cells at 400 nM after 24 hrs by RNA sequence analysis relative to control; format: functional; method in brief: as §1
Homo sapiens = species: Homo sapiens; experiment: Stabilization of G-quadruplex DNA in human PANC1 cells assessed as increase in BG4 foci at 400 nM after 6 to 24 hrs by FITC/Cy5/DAPI staining based immunofluorescence assay; format: cell-based

O=C1c2ccc3c4c(c(NCCN5CCCC5)cc(c24)C(=O)N1CCCN1CCOCC1)C(=O)N(CCCN1CCOCC1)C3=O
log2FC (MIA PaCa-2 [1]): -2.56 | log2FC (MIA PaCa-2 [2]): -2.74 | log2FC (PANC-1 [3]): -1.72 | Activity (MIA PaCa-2 [4]): -51.7% | log2FC (PANC-1 [5]): -0.16 | log2FC (PANC-1 [6]): -0.63 | log2FC (PANC-1 [7]): -0.74 | log2FC (PANC-1 [8]): -1.04 | log2FC (PANC-1 [9]): -0.11 | solubility [10]: > 10000 µg/mL | log2FC (PANC-1 [11]): -1.11 | IC50 (PANC-1 [12]): 18 nM | log2FC (PANC-1 [13]): -0.56 | IC50 (A549): 24 nM | log2FC (MIA PaCa-2 [14]): -0.76 | log2FC (MIA PaCa-2 [15]): -1.06 | log2FC (MIA PaCa-2 [16]): -0.28 | IC50 (BXPC-3): 19 nM | Kd [17]: 67 nM | log2FC (MIA PaCa-2 [18]): -1.13 | log2FC (MIA PaCa-2 [19]): -0.54 | log2FC (MIA PaCa-2 [20]): -0.61 | log2FC (PANC-1 [21]): -0.18 | log2FC (PANC-1 [22]): -0.82 | log2FC (PANC-1 [23]): -0.38 | log2FC (MIA PaCa-2 [24]): -1.47 | TGI (MIA PaCa-2 [25]): Dose-dependent effect | log2FC (MIA PaCa-2 [26]): -1.85 | IC50 (MCF7): 159 nM | log2FC (MIA PaCa-2 [27]): -1.09 | Activity (Homo sapiens): Active
